{
  "source": "ChEMBL document CHEMBL4725348",
  "about": "“Rational Design and Evaluation of 6-(Pyrimidin-2-ylamino)-3,4-dihydroquinoxalin-2(1H)-ones as Polypharmacological Inhibitors of BET and Kinases” (J Med Chem, 2020)",
  "key": {"[1]": {"molecular_target": "T1, Bromodomain-containing protein 4 (Homo sapiens, UniProt O60885)", "experiment": "Inhibition of His6-tagged BRD4 bromodomain 1 (unknown origin) expressed in Escherichia coli Bl21(DE3) cells incubated for 4 hrs by FP assay", "how_it_was_run": "(§1)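 Fluorescence polarization. Purified bromodomain (His6 tag removed with TEV, size-exclusion purified) equilibrated with fluorescent ligand. Compound or DMSO (2‰ final) then added and left 4 h at room temperature in the dark. Anisotropy read at ex 485/em 530 nm. IC50 values are means of at least two independent experiments; single-point inhibition tested at the listed concentration.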"}, "[2]": {"molecular_target": "T2, Cyclin-dependent kinase 9 (Homo sapiens, UniProt P50750)", "T2 sequence (P50750 whole entry)": "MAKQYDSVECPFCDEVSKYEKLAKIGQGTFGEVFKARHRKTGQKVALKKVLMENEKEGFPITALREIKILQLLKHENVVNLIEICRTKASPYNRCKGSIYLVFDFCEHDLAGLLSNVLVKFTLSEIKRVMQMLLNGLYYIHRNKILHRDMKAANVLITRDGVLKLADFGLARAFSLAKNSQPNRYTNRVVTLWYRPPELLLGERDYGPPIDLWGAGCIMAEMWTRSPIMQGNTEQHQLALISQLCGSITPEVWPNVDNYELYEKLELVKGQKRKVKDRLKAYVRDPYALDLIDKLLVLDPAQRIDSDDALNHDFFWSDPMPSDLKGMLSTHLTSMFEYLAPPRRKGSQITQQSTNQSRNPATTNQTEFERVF", "experiment": "Inhibition of human CDK9 by mobility shift assay relative to control", "how_it_was_run": "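Recombinant CDK9 incubated with compound and CTD3 peptide substrate. Activity read by Caliper mobility-shift; Dinaciclib served as positive control. IC50 values are means of at least two independent experiments.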"}, "[3]": {"molecular_target": "Cyclin-dependent kinase 1 (Homo sapiens) (UniProt P06493)", "sequence (P06493 whole entry, looked up)": "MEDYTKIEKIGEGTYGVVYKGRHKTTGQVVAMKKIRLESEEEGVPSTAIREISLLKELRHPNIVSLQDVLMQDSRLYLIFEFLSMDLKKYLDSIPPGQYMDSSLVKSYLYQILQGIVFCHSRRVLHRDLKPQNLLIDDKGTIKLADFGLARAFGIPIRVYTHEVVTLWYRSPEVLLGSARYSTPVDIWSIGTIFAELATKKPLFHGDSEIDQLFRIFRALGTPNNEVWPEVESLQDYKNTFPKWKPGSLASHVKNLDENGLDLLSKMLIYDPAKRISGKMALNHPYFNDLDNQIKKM", "experiment": "Inhibition of human CDK1 at 1 uM by kinome scan method relative to control", "how_it_was_run": "(§2)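 Eurofins DiscoveRx diversity kinase panel run at 1 µM. Inhibition values are means of at least two independent experiments.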"}, "[4]": {"molecular_target": "T3, Cyclin-dependent kinase 2 (Homo sapiens, UniProt P24941)", "experiment": "Inhibition of human CDK2 at 1 uM by kinome scan method relative to control", "how_it_was_run": "as §2"}, "[5]": {"molecular_target": "T3, Cyclin-dependent kinase 2", "experiment": "Inhibition of human CDK2 by kinome scan method"}, "Homo sapiens": {"organism": "Homo sapiens", "experiment": "Selectivity ratio of IC50 for inhibition of human CDK2 to IC50 for inhibition of human CDK9"}, "[6]": {"molecular_target": "T1, Bromodomain-containing protein 4", "experiment": "Inhibition of His6-tagged BRD4 bromodomain 2 (unknown origin) expressed in Escherichia coli Bl21(DE3) cells at 1 uM incubated for 4 hrs by FP assay relative to control", "how_it_was_run": "as §1"}, "[7]": {"molecular_target": "Bromodomain-containing protein 2 (Homo sapiens) (UniProt P25440)", "sequence (P25440 whole entry, looked up)": "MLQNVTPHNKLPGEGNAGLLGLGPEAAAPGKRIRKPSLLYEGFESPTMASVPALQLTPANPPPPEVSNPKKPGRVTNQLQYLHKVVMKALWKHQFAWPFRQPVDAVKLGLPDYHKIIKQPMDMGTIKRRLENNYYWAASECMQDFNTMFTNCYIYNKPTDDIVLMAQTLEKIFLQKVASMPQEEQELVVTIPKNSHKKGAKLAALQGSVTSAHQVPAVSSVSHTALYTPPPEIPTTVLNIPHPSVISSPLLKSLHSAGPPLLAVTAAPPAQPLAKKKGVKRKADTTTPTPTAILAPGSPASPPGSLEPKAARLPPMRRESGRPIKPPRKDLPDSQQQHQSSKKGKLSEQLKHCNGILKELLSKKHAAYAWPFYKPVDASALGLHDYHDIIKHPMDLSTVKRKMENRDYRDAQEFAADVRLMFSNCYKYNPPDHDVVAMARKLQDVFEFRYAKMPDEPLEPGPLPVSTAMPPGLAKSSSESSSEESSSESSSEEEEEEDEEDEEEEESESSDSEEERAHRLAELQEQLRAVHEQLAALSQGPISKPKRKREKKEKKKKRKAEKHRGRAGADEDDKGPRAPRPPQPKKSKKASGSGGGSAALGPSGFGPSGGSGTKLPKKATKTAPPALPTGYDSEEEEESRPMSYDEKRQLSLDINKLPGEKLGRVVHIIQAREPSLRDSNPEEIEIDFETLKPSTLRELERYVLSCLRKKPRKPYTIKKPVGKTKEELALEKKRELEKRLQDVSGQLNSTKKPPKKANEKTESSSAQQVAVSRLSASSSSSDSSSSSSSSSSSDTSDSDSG", "experiment": "Inhibition of His6-tagged BRD2 bromodomain 1 (unknown origin) expressed in Escherichia coli Bl21(DE3) cells at 1 uM incubated for 4 hrs by FP assay relative to control", "how_it_was_run": "as §1"}, "[8]": {"molecular_target": "Bromodomain-containing protein 2 (Homo sapiens) (UniProt P25440)", "experiment": "Inhibition of His6-tagged BRD2 bromodomain 2 (unknown origin) expressed in Escherichia coli Bl21(DE3) cells at 1 uM incubated for 4 hrs by FP assay relative to control", "how_it_was_run": "as §1"}, "[9]": {"molecular_target": "T2, Cyclin-dependent kinase 9", "experiment": "Inhibition of CDK9 in human HCT-116 cells assessed as reduction in phosphorylation of […] protein expression at 50 to 500 nM after 24 hrs by Western blot analysis", "format": "cell-based", "settings": "dose nM 50-500, time 24.0 hrs", "how_it_was_run": "(§3)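 HCT-116 cells plated 24 h, then treated 24 h at 0, 50, 100, 250 or 500 nM. Lysates immunoblotted for p-AR and p-RNA Pol II CTD with GAPDH as loading control; bands quantified and normalized.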"}, "[10]": {"molecular_target": "T2, Cyclin-dependent kinase 9", "experiment": "Inhibition of CDK9 in human HCT-116 cells assessed as reduction in phosphorylation of AR protein expression at 50 to 500 nM after 24 hrs by Western blot analysis", "format": "cell-based", "settings": "dose nM 50-500, time 24.0 hrs", "how_it_was_run": "as §3"}, "[11]": {"experiment": "AUC (0 to infinity) in ICR mouse at 3 mg/kg, ip and measured up to 24 hrs by TQ-S triple quadrupole mass spectrometric method", "format": "ADME, organism-based", "parameters": "route intraperitoneal, dose 3 mg/kg, time <=24", "settings": "in vivo", "how_it_was_run": "(§4)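 Male ICR mice (20 - 22 g, n = 3) dosed intraperitoneally, compound at 1 mg/mL in 1%DMSO/0.5%HPMC (5/95, v/v). EDTA plasma collected 0.25–24 h. 10 µL plasma treated with methanol:acetonitrile (1:1) containing internal standard, then centrifuged. LC-MS/MS on C18 UPLC. Parameters derived from composite mean plasma concentration-time data; Cmax is the maximum observed concentration and Tmax the time it is reached.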"}, "[12]": {"experiment": "AUC (0 to t) in ICR mouse at 3 mg/kg, ip and measured up to 24 hrs by TQ-S triple quadrupole mass spectrometric method", "format": "ADME, organism-based", "parameters": "route intraperitoneal, dose 3 mg/kg, time <=24", "settings": "in vivo", "how_it_was_run": "as §4"}, "[13]": {"experiment": "Cmax in ICR mouse at 3 mg/kg, ip and measured up to 24 hrs by TQ-S triple quadrupole mass spectrometric method", "format": "ADME, organism-based", "parameters": "route intraperitoneal, dose 3 mg/kg, time <=24", "settings": "in vivo", "how_it_was_run": "as §4"}, "[14]": {"experiment": "Tmax in ICR mouse at 3 mg/kg, ip and measured up to 24 hrs by TQ-S triple quadrupole mass spectrometric method", "format": "ADME, organism-based", "settings": "in vivo", "how_it_was_run": "as §4"}, "[15]": {"experiment": "Half life in ICR mouse at 3 mg/kg, ip and measured up to 24 hrs by TQ-S triple quadrupole mass spectrometric method", "format": "ADME, organism-based", "settings": "in vivo", "how_it_was_run": "as §4"}, "[16]": {"experiment": "Elimination rate constant in ICR mouse at 3 mg/kg, ip and measured up to 24 hrs by TQ-S triple quadrupole mass spectrometric method", "format": "ADME, organism-based", "settings": "in vivo", "how_it_was_run": "as §4"}},
  "data": [
    {"smiles": "CC(C)N1c2cc(Nc3nccc(-c4cncc5ccccc45)n3)ccc2N(C)C(=O)[C@H]1C", "values": [
      {"measurement": "IC50", "setting": "[1]", "result": 12.7, "unit": "nM"},
      {"measurement": "IC50", "setting": "[2]", "result": 22.4, "unit": "nM"},
      {"measurement": "inhibition", "setting": "[3]", "result": 90, "unit": "%"},
      {"measurement": "inhibition", "setting": "[4]", "result": 90, "unit": "%"},
      {"measurement": "IC50", "setting": "[5]", "result": 169, "unit": "nM"},
      {"measurement": "Ratio IC50", "setting": "Homo sapiens", "result": 8},
      {"measurement": "inhibition", "setting": "[6]", "result": "< 12", "unit": "%"},
      {"measurement": "inhibition", "setting": "[7]", "result": "< 12", "unit": "%"},
      {"measurement": "inhibition", "setting": "[8]", "result": "< 12", "unit": "%"},
      {"measurement": "inhibition", "setting": "[9]", "result": "Dose-dependent effect"},
      {"measurement": "inhibition", "setting": "[10]", "result": "Dose-dependent effect"},
      {"measurement": "AUC(0-inf)", "setting": "[11]", "result": 759, "unit": "ng·h/mL"},
      {"measurement": "AUC(0-t) at 24 h", "setting": "[12]", "result": 757, "unit": "ng·h/mL"},
      {"measurement": "Cmax", "setting": "[13]", "result": 1370, "unit": "ng/mL"},
      {"measurement": "Tmax", "setting": "[14]", "result": 11.6, "unit": "min"},
      {"measurement": "half-life", "setting": "[15]", "result": 28.8, "unit": "min"},
      {"measurement": "k el at 24 h", "setting": "[16]", "result": 0.000403, "unit": "s⁻¹"}
    ]}
  ]
}
